Experimental data: paper PMC5836847 (Clinical Pharmacology and Therapeutics, 2017)

How the values were obtained:
[1] = cited from earlier work
[2] = Plasma pharmacokinetics of sildenafil and N-desmethyl-sildenafil; type: in vivo, human; settings: for AUCinf, Intrasubject CV / AUClast, Intrasubject CV / Cmax, Intrasubject CV: fixed effect model, sacubitril/valsartan + sildenafil vs. sildenafil alone; for Tmax (median time to reach maximum concentration): single-dose oral administration of sildenafil; for AUC(0-t): AUClast
How it was run: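 Male hypertensive patients received single oral sildenafil 50 mg alone (Day 1), then again on Day 8 with sacubitril/valsartan 400 mg q.d. at steady state. Plasma sildenafil and N-desmethyl-sildenafil were profiled after each dose. Outputs were AUCinf, AUClast, T1/2, Cmax and Tmax. Log-transformed parameters went into a fixed-effect model with subject and treatment as factors; combination was test, sildenafil alone reference. Output was back-transformed GMR with 90% CI.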

[3] = Plasma pharmacokinetics of sacubitril/valsartan analytes at steady state; type: in vivo, human; settings: for AUCtau,ss, Intrasubject CV / Cmax,ss, Intrasubject CV: fixed effect model; for AUC / Cmax: male, human, oral, Mean ± SD; for AUC / Cmax / Tmax (time of peak concentrations): plasma; for AUC: AUCtau,ss, Sacubitril/valsartan alone (400 mg q.d., steady state, Day 7); for Cmax: Cmax,ss; for Tmax (time of peak concentrations): oral administration of sacubitril/valsartan, steady state
How it was run: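 Male hypertensive patients took oral sacubitril/valsartan 400 mg q.d. on Days 3–7, with predose samples on Days 3–6. Plasma sacubitril, sacubitrilat and valsartan were profiled at steady state on Day 7 and on Day 8 with single-dose sildenafil 50 mg. Outputs were AUCtau,ss, Cmax,ss and Tmax,ss. Log-transformed parameters went into a fixed-effect model with subject and treatment as factors; combination was test, monotherapy reference. Output was back-transformed GMR with 90% CI.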

[4] = system: healthy subjects; settings: 40 mg and 80 mg doses; cited from earlier work
[5] = system: patients with mild-to-moderate hypertension; test: Safety assessments; type: in vivo, human; settings: for safety and tolerability: single-dose sildenafil 50 mg, sacubitril/valsartan 400 mg q.d., coadministration
How it was run: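 Adverse events were recorded across three sequential periods in male hypertensive patients: single oral sildenafil 50 mg (Day 1), sacubitril/valsartan 400 mg q.d. (Days 3–7), and both together (Day 8). Events were graded by intensity and by suspected relation to study drug. They were summarised by treatment and visit/time, as number and percentage of subjects by body system and treatment.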

[6] = system: patients with HFrEF; settings: cited from earlier work
[7] = 200 mg twice daily or 400 mg q.d., healthy individuals; cited from earlier work
[8] = sacubitril/valsartan and warfarin coadministered; cited from earlier work
[9] = cited from earlier work; remark: listed apart in the source
[10] = plasma, Sacubitril/valsartan + Sildenafil (Day 8)
[11] = plasma, Sildenafil alone (50 mg single dose, Day 1)
[12] = plasma, Sildenafil alone (Day 1)
[13] = 400 mg, Sacubitril/valsartan alone (Day 7)
[14] = Sacubitril/valsartan + Sildenafil (Day 8)
[15] = coadministration of sacubitril/valsartan and sildenafil vs. sacubitril/valsartan alone

Row | AUCinf, Intrasubject CV [2] [%] | AUClast, Intrasubject CV [2] [%] | Cmax, Intrasubject CV [2] [%] | Tmax (median time to reach maximum concentration) ([2]; plasma) [h] | AUCtau,ss, Intrasubject CV [3] [%] | Cmax,ss, Intrasubject CV [3] [%] | AUC ([3]; 400 mg) [ng·h/mL] | Cmax [3, 13] [ng/mL] | Cmax [3, 14] [ng/mL] | Tmax (time of peak concentrations) [3] [h] | decrease in Cmax [3, 15] [%] | Compound | safety and tolerability [5] | other results
1 | 15.9 | 16.4 | 26.7 | 1 |  |  |  |  |  |  |  | CCCc1nn(C)c2c(=O)[nH]c(-c3cc(S(=O)(=O)N4CCNCC4)ccc3OCC)nc12 [N‐desmethyl‐sildenafil] |  | share of sildenafil's pharmacological effects accounted for [1]: 20%; plasma concentration relative to parent compound ([1]; relative to sildenafil): ~40%; potency relative to parent compound ([1]; relative to sildenafil): ~50%; decrease in Cmax ([2]; coadministration of sildenafil and sacubitril/valsartan vs. sildenafil alone): 14%; AUCinf, Adjusted geometric mean [2, 10]: 305 ng·h/mL; AUClast, Adjusted geometric mean [2, 10]: 278 ng·h/mL; AUClast, Mean ± SD [2, 10]: 305 ± 133 ng·h/mL; Cmax, Adjusted geometric mean [2, 10]: 75.9 ng/mL; Cmax, Mean ± SD [2, 10]: 84.6 ± 39.3 ng/mL; AUCinf, Mean ± SD [2, 11]: 359 ± 157 ng·h/mL; Cmax, Mean ± SD [2, 11]: 95.1 ± 32.5 ng/mL; AUCinf, Adjusted geometric mean [2, 12]: 327 ng·h/mL; AUClast, Adjusted geometric mean [2, 12]: 297 ng·h/mL; AUClast, Mean ± SD [2, 12]: 331 ± 152 ng·h/mL; Cmax, Adjusted geometric mean [2, 12]: 88.4 ng/mL; terminal half-life (T1/2) ([2]; plasma, sildenafil administered alone): 5.3 ± 1.6 h; terminal half-life (T1/2) ([2]; plasma, sildenafil coadministered with sacubitril/valsartan): 6.2 ± 1.9 h
2 |  |  |  |  | 3.75 | 13 | 143000 ± 26300 | 14900 ± 2250 | 14000 ± 2420 | 2.0 |  | C[C@H](C[C@@H](Cc1ccc(-c2ccccc2)cc1)NC(=O)CCC(=O)O)C(=O)O [Sacubitrilat] |  | 
3 | 23.4 | 23.4 | 35.5 | 0.5 |  |  |  |  |  |  |  | CCCc1nn(C)c2c(=O)[nH]c(-c3cc(S(=O)(=O)N4CCN(C)CC4)ccc3OCC)nc12 [Sildenafil] | generally safe and well‐tolerated | duration of BP-lowering effect postdosing [4]: 5 h; suspected treatment-related AEs of moderate intensity ([5]; per study period): 1 AE; cardiac output ([6]; 50 mg sildenafil, patients with HFrEF): increased; safety and tolerability ([6]; sildenafil administered to patients with HFrEF): safe and well tolerated; half-life ([2]; male, human, plasma, oral, 50 mg): 3.7 ± 1 h; AUC(0-t) ([2]; male, human, plasma, oral, 50 mg, Mean ± SD, plasma, Sildenafil alone (Day 1)): 587 ± 270 ng·h/mL; AUC(0-t) ([2]; male, human, plasma, oral, Mean ± SD, plasma, Sacubitril/valsartan + Sildenafil (Day 8)): 612 ± 297 ng·h/mL; Cmax ([2]; male, human, plasma, oral, Cmax, Mean ± SD, plasma, Sacubitril/valsartan + Sildenafil (Day 8)): 189 ± 99.6 ng/mL
4 |  |  |  |  |  |  |  |  |  |  |  | Sacubitril/valsartan | generally safe and well‐tolerated | time to achieve steady-state levels [7]: 3 days; impact on the pharmacokinetics of the CYP2C9 substrate warfarin [8]: no impact
5 |  |  |  |  | 12.2 | 45.3 | 3400 ± 1000 | 2470 ± 865 | 2310 ± 1020 | 0.5 | 10 | CCOC(=O)[C@H](C)C[C@@H](Cc1ccc(-c2ccccc2)cc1)NC(=O)CCC(=O)O [Sacubitril] |  | 
6 |  |  |  |  | 28 | 32.6 | 33000 ± 12400 | 5300 ± 1750 | 3350 ± 1480 | 2.0 | 39 | CCCCC(=O)N(Cc1ccc(-c2ccccc2-c2nnn[nH]2)cc1)[C@H](C(=O)O)C(C)C [Valsartan] |  | intersubject variability in pharmacokinetic parameters [9]: 44%; decrease in AUC [3, 15]: 29%
